Bioassay records as filed in PubChem.
Rtt109 Vps75: blocks Candida albicans Rtt109/Vps75 acetyltransferase activity. inhibition, % at 34.9 µM. AID 540336. Q5AAJ8. purified Rtt109/Vps75, ThioGlo CoA-SH fluorescence, 4 h. hit rate 0.16% among 330,000;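 active = inhibition of at least 50% in every replicate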
Target sequence (Q5AAJ8 whole entry, looked up): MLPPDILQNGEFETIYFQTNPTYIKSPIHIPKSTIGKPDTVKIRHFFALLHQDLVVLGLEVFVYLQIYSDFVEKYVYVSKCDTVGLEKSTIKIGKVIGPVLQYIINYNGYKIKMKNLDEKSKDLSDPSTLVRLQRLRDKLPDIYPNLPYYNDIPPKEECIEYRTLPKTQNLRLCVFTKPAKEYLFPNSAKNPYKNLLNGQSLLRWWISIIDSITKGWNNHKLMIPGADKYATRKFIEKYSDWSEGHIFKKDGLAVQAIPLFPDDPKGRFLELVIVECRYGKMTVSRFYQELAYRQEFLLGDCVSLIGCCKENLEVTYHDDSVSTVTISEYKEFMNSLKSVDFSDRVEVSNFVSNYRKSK
dFosB activator: enhances mouse delta FosB homodimer DNA binding; activation, % at 25 µM; P13346; purified delta FosB, TAMRA-CDK5 oligo fluorescence polarization; percent of positive-control signal above neutral wells; hit rate 0.99% among 340,000; AID 493131;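 active = mean activation above about 17%, with every replicate also reaching it, limit read from the data, passing the limit was not always enough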
CAL PDZ FP-1: inhibitors of human CAL PDZ peptide binding; Q9HD26; purified CAL PDZ, TMR-peptide fluorescence polarization, 1 h; inhibition, % at 24.9 µM; hit rate 0.92% among 300,000; AID 602252;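 active = mean inhibition of at least 30% with at least half of replicates also reaching 30%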;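 also: 0% = DMSO neutral control and 100% = excess unlabeled competitor peptide PRC23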
CDK5 p35 inh: blocks human CDK5/p35 kinase activity; Recombinant CDK5/p35, ADP-Glo luminescence, 60 min; inhibition, % at 10 µM; hit rate 0.01% among 330,000; AID 488839;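 active = highest replicate inhibition of at least 50% and at least 75% of replicates reaching 50%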;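 also: plate controls were DMSO neutral control for no effect and GW8510 at 10 µM for full effect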
CAL PDZ FP-2: blocks peptide binding to human CAL PDZ domain; purified CAL PDZ, TMR-peptide fluorescence polarization, 1 h; inhibition, % at 20 µM; hit rate 0.02% among 330,000;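 active = highest replicate inhibition of at least 40%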;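 also: plate controls were DMSO neutral control wells for no effect and unlabeled competitor peptide control wells for full effect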
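material = purified tagged CAL PDZ domain construct (CerCALP) | compound dosing = 20 µM, one dose | times = 1 h at RT | measured by = fluorescence polarization from S- and P-plane intensities, G-factor corrected | read-out = inhibition from polarization loss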
DYRK1A inh: blocks rat Dyrk1A kinase activity | Q63470 | ADP-Glo luminescence, NFATc1 peptide | inhibition, % at 12.5 µM | hit rate 0.43% among 310,000 | AID 504441; in the data active = inhibition above about 50%;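 also: plate controls were vehicle with enzyme for no effect and no enzyme for full effect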
* = called active by the depositor; ? = inconclusive; . = no result given; + = active, no number. Shown are actives, neighbours in structure and some others; about 2.2% of the full set was active somewhere.

SMILES	Rtt109 Vps75	dFosB activator	CAL PDZ FP-1	CDK5 p35 inh	CAL PDZ FP-2	DYRK1A inh
CCn1c(/C=C/c2ccccc2C)nc2ccccc2c1=O	-5	-23	51*	0	0	4
Cc1ccccc1CS(=O)(=O)c1nnc([C@H](CC(C)C)NC(=O)OC(C)(C)C)o1	2	0	.	-6	-2	2
CC(=O)Nc1ccc(OCc2cccc([N+](=O)[O-])c2)cc1	58*	2	-4	1	-1	-2
Cc1ccc(S(=O)(=O)N2CCN(C(=O)CN3C(=O)NC(C)(c4ccc5ccccc5c4)C3=O)CC2)cc1 (stereo not given)	21	-4	73*	1	-2	-1
O=C1CN(C(=O)/C=C/c2ccc(Cl)cc2)c2ccccc2N1	56*	-14	-7	1	-1	2
CN(c1ccc(C(=O)Nc2ccc3c(c2)OCO3)cc1)S(C)(=O)=O	51*	-6	-6	1	0	1
CCCCc1ncc(CN2CCC(n3nccc3NC(=O)c3ccccc3Cl)CC2)[nH]1	1	-6	1	1	-1	6
CCCn1nnnc1SCC(=O)N1CCCC1	-6	-9	43*	.	-1	-1
CC(C)CNc1ncnc2c1sc1nc(N3CCOCC3)c3c(c12)CC(C)(C)OC3	-8	-4	1	0	-2	14
COC(=O)c1ccc(NC(=O)c2ccc(NC(=O)c3ccco3)cc2)cc1	-17	122*	-4	-2	-2	-2
NC(=O)Cn1cc(/C=N\NS(=O)(=O)c2ccc(F)cc2)c2ccccc21	-2	-3	35*	-2	0	3
O=C(NCCN1CCN(C(=O)c2ccccc2Cl)CC1)C(=O)NCc1ccccc1	-6	-2	48*	1	-1	-8
CCOCCCn1c(=S)[nH]c2cc(C(=O)N3CCN(C4CCCCC4)CC3)ccc2c1=O	6	-10	-3	-2	-2	1
O=C(CSc1nnc(N2CCCC2)n1-c1ccccc1Cl)N1CCN(c2ccccn2)CC1	-5	1	40*	0	0	.
CC(NS(=O)(=O)c1ccc(Cl)cc1)C(=O)NCCC1=CCCCC1 (stereo not given)	1	-15	-1	0	-1	-3
CC[C@]12c3[nH]c4ccccc4c3CCN1C(=O)C(CC(=O)NCc1ccc(OC)c(OC)c1)C[C@@H]2C(=O)N1CCN(C(=O)C2CC2)CC1 (stereo not given in full)	2	-8	-2	-6	0	.
O=C(OCc1ccccc1)N1CCc2ccccc21	-13	1	-14	3	2	-4
COC(=O)[C@H](Cc1c[nH]c2ccccc12)NC(=O)CCCc1c[nH]c2ccccc12	0	-16	-6	1	1	-4
O=C(NCCCc1ccccc1)c1cccc(NC(=O)C2CCCC2)c1	3	3	-4	0	-1	.
CCn1c(=O)c2c(nc3n2CCN3c2ccccc2)n(C)c1=O	10	2	-4	1	0	0
COc1ccc(NS(=O)(=O)c2ccc3oc(=S)[nH]c3c2)cc1	-1	0	31*	2	-1	-1
O=C(CSc1ccc([N+](=O)[O-])cc1)Nc1nnc(C2CC2)s1	0	5	.	-1	-1	.
CCC(=O)N1CCc2cc(Br)cc(S(=O)(=O)N3CCCCC3CC)c21 (stereo not given)	-5	-9	74*	0	-1	3
CO/N=C/C(C#N)=C/c1ccc(OC)cc1	-1	-4	-3	2	0	0
CCN(C(=O)c1ccc2c(c1)OCO2)C1CCS(=O)(=O)C1 (stereo not given)	-7	0	0	1	-1	3
SMILES	Rtt109 Vps75	dFosB activator	CAL PDZ FP-1	CDK5 p35 inh	CAL PDZ FP-2	DYRK1A inh
COc1ccc(-n2nc3c(N4CCC(C(=O)N5CCC(C)CC5)CC4)nnc(C)c3c2C)cc1	?	-6	-6	2	-3	3
COc1cccc(NC(=O)CSc2nc3c(sc4ccccc43)c(=O)n2CCN(C)C)c1	142*	6	2	1	-4	9
CCn1ncc(Br)c1C(=O)Nc1cc(C)on1	17	0	41*	-2	-1	-2
O=C1CC(C(=O)Nc2ccc(Br)cc2)S/C(=N\N=C\c2ccco2)N1 (stereo not given)	6	15	-7	1	-1	-4
Cc1ccccc1-c1nnc(SCC(=O)N(CC(C)C)c2c(N)n(CC(C)C)c(=O)[nH]c2=O)n1C	-1	-8	-3	0	-2	1
O=C(O)c1ncn(Cc2ccc(Br)cc2)c1C(=O)O	-2	-2	.	1	-1	-4
Oc1cccc(/C=N/Nc2cc(N3CCCC3)nc(N3CCCC3)n2)c1	4	57*	-1	0	-1	2
CCc1cc(SC#N)ccc1N	5	-11	-6	2	-1	-7
N/C(=N\OC(=O)COc1ccc(Br)cc1Cl)c1cccnc1	-6	20*	-6	0	-1	-3
CCSc1nnc(NC(=O)Cn2cnc3ccccc3c2=O)s1	9	2	4	0	0	-1
Oc1ccc(/C=C/c2ccc3ccccc3n2)cc1	.	-4	69*	1	0	3
Nc1ccc2c(c1Cl)C(=O)c1ccc(N)c(Cl)c1C2=O	-1	-11	-1	1	0	10
NS(=O)(=O)c1cccc(NC(=O)CSc2nnc(C3CC3)n2-c2ccccc2)c1	-3	-9	-1	1	0	-3
CCC(C(=O)NN1C(=O)c2ccccc2C1=O)c1ccccc1 (stereo not given)	5	-5	-6	0	45*	2
CSC1=NSC2=NC(=O)/C(=C/c3coc4ccccc4c3=O)C(=N)N12	14	-14	-4	2	-2	6
CCCNc1nc2c(c(=O)[nH]c(=O)n2C)n1Cc1cccc(Br)c1	0	-7	36*	1	.	.
Cc1[nH]c2ccccc2c1C(=O)CSc1ccccc1	3	6	-2	1	0	2
CC(C)CCN1C(=O)c2ccc(C(=O)Nc3cc(C(=O)O)cc(C(=O)O)c3)cc2C1=O	-6	-9	33*	0	0	15
CSc1nc(Cl)c(Br)c(Nc2c[nH]c(=O)[nH]c2=O)n1	-12	-8	0	3	-2	0
COc1ccc(NC(=O)c2cccc(S(=O)(=O)N3CCCC3)c2)cc1OC	-9	-1	77*	0	0	.
COc1ccc2nc(C)cc(Nc3ccc(N4CCOCC4)cc3)c2c1	-22	30*	-1	0	0	-1
Nc1cccc(/C=C/c2ccncc2)c1	4	3	74*	0	-2	1
O=C(Nc1cccc(Cl)c1)c1nc[nH]c1C(=O)N1CCN(c2ccccc2)CC1	-6	4	-2	1	0	5
